# From PubChem BioAssay
# Ba/F3 V617F tox: reduced viability of JAK2V617F-dependent Ba/F3 cells, primary screen, JAK2V617F inhibitor project, cell-based, Ba/F3 EpoR-JAK2V617F, luminescence. ATP luminescence. inhibition, % at 5.6 µM. 220,000 tested, 1.1% active. AID 1446, 2008;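 active means inhibition above the campaign mean plus 3 SD over all tested compounds, cut at about 24% in these data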;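 further: cytokine-independent growth of Ba/F3 cells driven by EpoR plus mutant JAK2; 0% = DMSO-treated cells and 100% = JAK inhibitor I control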
# APP transl inh: inhibitors of APP translation via 5'UTR reporter, primary screen, APP 5'UTR luciferase, SH-SY5Y cells | inhibition, % at 2 µM | 190,000 tested, 0.82% active | SH-SY5Y APP 5'UTR-luciferase reporter, luminescence | AID 1285, 2008;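 active means inhibition above a set limit, derived from the sample mean plus 3 SD, cut at about 45% in these data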
# BaF3 parental: parental Ba/F3 cell viability inhibition, counter-screen for JAK2V617F inhibitor project, murine pro-B, CellTiter-Glo luminescence | CellTiter-Glo ATP luminescence | inhibition, % at 5.6 µM | 220,000 tested, 1.1% active | AID 1486, 2009;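 active means inhibition above a per-campaign cutoff, the mean inhibition of all tested compounds plus 3 SD, cut at about 27% in these data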;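 further: 0% = DMSO wells and 100% = JAK Inhibitor I control wells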
# IEC-6 cytotox: cytotoxicity in IEC-6 intestinal epithelial cells, primary screen, cytotoxicity control for KLF5 inhibitor project, cell-based, luminescence | inhibition, % at 5 µM | IEC-6 cytotoxicity, luminescence viability | 290,000 tested, 0.78% active; in the data active means inhibition above about 22%;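 further: 0% = plate median of test compound wells and 100% = cytotoxic reference compound wells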
# MT stabilize HCS: microtubule stabilizers in HeLa cells, primary screen, imaging, high-content imaging; HeLa tubulin immunostaining HCS, 24 h; share of cells brighter than vehicle mean+2SD; % tubulin-high responders, % at 10 µM; 200,000 tested, 0.83% active;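 active means plate Z-score above 3 for both tubulin-high and condensed-nucleus cell shares, with cell loss under 80%, at 10 µM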;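 further: anti alpha tubulin signal scored within the nucleus-defined area of each cell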
# bCat nuc transl: modulators of beta-catenin nuclear translocation, primary screen, imaging, HeLa cells, immunofluorescence, high-content. nuclear translocation activity, % at 5 µM. 190,000 tested, 0.3% active;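 active means nuclear translocation activity above 50% at 5 µM, with a well cell count of 50 or more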;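 further: per-cell ratio of nuclear to cytoplasmic median beta-catenin stain intensity; plate controls were DMSO negative control for no effect and GSK-3 inhibitor IX positive control for full effect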
#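 Test system: human HeLa cells, native beta-catenin. Compound dosing: 5 µM primary single dose, 0.1% DMSO, 0.02–20 µM confirmation series. Incubation: compound exposure 24 h at 37°C. Detection: beta-catenin immunostaining with DAPI counterstain, 20x imaging, 6 fields/well. Read-out basis: Nuclear/cytoplasmic beta-catenin signal ratio, % activation.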
# The depositor's hits bear a star; x = not tested or not shown. Sampled rows, rich in hits. Any-hit rate of the full collection: about 2.2%.
SMILES,Ba/F3 V617F tox,APP transl inh,BaF3 parental,IEC-6 cytotox,MT stabilize HCS,bCat nuc transl
Cc1nn(-c2ccccc2)c(N)c1N=Nc1cccnc1,1,-51,6,8,2,-2
O=[N+]([O-])/C=C/c1c(OCc2ccccc2)ccc2ccccc12,-6,-9,7,5,3,-2
Cc1onc(-c2ccccc2)c1C(=O)N/N=C/c1cc(Br)c(Br)o1,2,9,4,-1,4,x
CC(C)(C)NC(=O)NC(=O)CN1CCN(C(c2ccccc2)c2ccccc2)CC1,2,-24,3,5,11,-1
COC(=O)c1ccccc1NC(=O)c1cccc(COc2ccccc2Cl)c1,-2,-87,3,1,46*,123*
S=C1SCN(Cc2cccnc2)CN1Cc1cccnc1,86*,x,51*,0,x,4
CC(=O)NS(=O)(=O)c1ccc(NC(=O)CCC2CCCC2)cc1,0,52*,3,5,2,x
COc1ccc(-c2c[n+](CC(=O)c3cccs3)c3n2CCC3)cc1,19,x,29*,2,x,0
O=C(Nc1nc(-c2ccccc2)cs1)c1ccccc1NS(=O)(=O)c1ccc(F)cc1,23,-2,46*,13,5,2
CC1Cc2ccccc2N1C(=O)c1ccc2snnc2c1 (centres undefined),-2,-13,3,2,4,-6
Cc1cccc(C)c1NC(=O)Cn1nc(-c2ccc(Cl)s2)ccc1=O,x,x,x,-7,x,x
CC(=O)c1ccc(S(=O)(=O)Oc2ccc(-c3ccc(C(=O)O)cc3)cc2)cc1,x,x,x,8,x,x
CCOC(=O)Nc1ccc(S(=O)(=O)N2CCC(C)CC2)cc1,1,-12,4,1,18*,3
Cc1cccc(CSC(=N)N)c1,-4,-2,-1,-1,3,-2
CCOC(=O)c1c(C)[nH]c(C(=O)N/N=C\c2ccccc2O)c1C,0,67*,1,8,10,19
Cc1cnc(CNC(=O)c2ccc3oc(C(C)C)nc3c2)[nH]1,x,x,x,-9,x,x
O=C(NNC(=O)c1ccccc1OCc1ccccc1Cl)c1csc(N2CCOCC2)n1,x,x,x,11,x,x
CCOc1cc(S(=O)(=O)N2CC=C(c3ccc(F)cc3)CC2)c(OCC)cc1-n1cnnn1,1,5,4,0,45*,1
CC1=CCC2COC(c3ccc[n+](Cc4ccccc4)c3)C1C2 (centres undefined),46*,-16,67*,-2,2,-2
Cc1c(NC(=S)/C=C2\N(C)c3ccccc3C2(C)C)c(=O)n(-c2ccccc2)n1C,8,8,50*,-7,2,1
COc1ccccc1/C=C/c1onc(C)c1S(=O)(=O)N1CCC(C(=O)NC(C)C)CC1,x,x,x,4,x,x
c1ccc(SCc2cn(C[C@H]3CC[C@@H]([C@@H]4CC[C@H](Cn5cc(CSc6ccccc6)nn5)O4)O3)nn2)cc1,x,x,x,-3,x,x
CCN(CC)S(=O)(=O)c1ccc(C(C)NC(=O)Cc2c[nH]c3ccccc23)cc1 (centres undefined),x,x,x,-9,x,x
COc1ccc(CCNC(=O)CCC(=O)n2ncc3ccc(Cl)cc32)cc1OC,x,x,x,5,x,x
Nc1ncnc2c1cnn2C1CCCCC1,-1,x,1,4,x,-7
Cc1cc(C(=O)N/N=C/c2ccc([N+](=O)[O-])cc2)c2ccccc2n1,13,x,4,6,x,8
CN1CCN(CCCC(=O)c2ccc(F)cc2)CC1,1,-3,92*,-2,6,2
O=C(COc1ccc(S(=O)(=O)Nc2ccccc2)cc1)NCc1ccncc1,-5,14,54*,-5,8,-1
O=S(=O)(c1ccc(-c2cnc(C3CC3)o2)cc1)N1CCN(c2ccccc2)CC1,x,x,x,-7,x,x
